Rows were chosen to be rich in hits. Some 2.4% of all compounds tested hit in one or more screens of this group.
ERAP1 HTS inh: inhibitors of human ERAP1 aminopeptidase. recombinant ERAP1, Leu-AMC fluorescence, 60 min. inhibition, % at 10.7 µM. 0.15% of 340,000 active. AID 652197;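 active = mean replicate inhibition of at least 30%, or all replicates individually reaching that 30% level; inactive = mean below 30% and not every replicate reaching it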;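 also: 0% = neutral control wells and 100% = L-leucinethiol positive control wells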
Ecoli rRNA inh: selective bacterial rRNA inhibition in E. coli. E. coli WT GFP vs humanized-ribosome RFP mutants, fluorescence, 24 h; stronger effect = lower value; DMSO median 0, no signal -100. GFP signal change (wild-type ribosome), % (concentration not given with the values). 1.6% of 350,000 active. AID 720706;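 active = significant combined selectivity score with lowered wild-type GFP, culture density cut under 30%, mutant RFP and density less affected; inactive = any of these conditions unmet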
ARNT TACC3 PPI: disrupts binding between human ARNT and TACC3 | Q9Y6A5 | inhibition, % at 9.99 µM | 0.66% of 390,000 active | AlphaScreen His-ARNT PAS-B/GST-TACC3 binding, luminescence; TACC3 fragment carries E629A point mutation;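 active = mean inhibition of replicates at least 50% and at least half of replicates each reaching 50%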;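 also: 0% = complete ARNT plus TACC3 wells and 100% = ARNT alone without TACC3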
S100A4 inh HTS: blocks human S100A4 binding to myosin IIA peptide; P26447; S100A4/TAMRA-MyoIIA peptide fluorescence polarization; inhibition, % at 10.7 µM; 0.14% of 360,000 active;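 active = mean inhibition of at least 70% across replicates, with every replicate also reaching that level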
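Assay system: human S100A4 monomer with TAMRA-labelled myosin IIA peptide / Buffer or medium: Calcium-containing HEPES buffer, pH 7.2 / Reagent: TAMRA-labelled myosin IIA heavy-chain peptide probe, 5 nM / Compound: one dose per compound / Timing: polarization read 5 min after assay mix addition, stable 5–60 min / Benchmarks: neutral control DMSO, positive control TFP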
PGC1a acetyl inh: PGC1a acetylation modulation, inhibitor mode. AID 651687. inhibition, % at 15.6 µM. 0.17% of 350,000 active. U2OS PGC1a acetylation, AlphaScreen anti-acetyl-lysine; with virally co-expressed GCN5 acetyltransferase;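 active = every replicate shows inhibition of at least 40%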;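 also: 0% = neutral control wells and 100% = positive control wells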
CASP6 VEID inh: blocks human caspase-6 cleavage activity. AID 686996. inhibition, % at 12.5 µM. purified caspase-6, Z-VEID-R110 cleavage fluorescence. 0.53% of 350,000 active;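 active = mean inhibition across replicates at least about 35%, with every replicate also reaching that limit, limit read from the data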;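 also: 0% = median of neutral control wells and 100% = no fluorescence left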
* marks the source's active call; other numbers are inactive results; x = no result shown.

SMILES	ERAP1 HTS inh	Ecoli rRNA inh	ARNT TACC3 PPI	S100A4 inh HTS	PGC1a acetyl inh	CASP6 VEID inh
Cn1cc(C(CC(=O)O)C(=O)O)c2ccccc21 (stereo unspecified)	0	19	-4	-10	-3	43*
O=C1C2CC=CCC2C(=O)N1Cc1ccccc1 (stereo unspecified)	-11	6	-11	-2	5	6
CCN(c1ccccc1)S(=O)(=O)c1ccc(Cl)c(NC(=O)CSc2n[nH]c(N)n2)c1	4	-19*	0	-12	x	0
Nc1ccc(Cc2ccc(N)c(C(=O)O)c2)cc1C(=O)O	3	15	x	-2	9	44*
O=[N+]([O-])c1ccccc1/C=N/Nc1nc(N2CCCC2)nc(N2CCCC2)n1	-6	-12*	1	30	-9	3
CCCC(=O)NC(c1ccc(Cl)cc1Cl)c1ccc2cccnc2c1O (stereo unspecified)	0	1	3	-3	x	-4
C[C@H]1CN([C@@H](C)CO)C(=O)c2cc(C3=CCCCC3)cnc2O[C@H]1CN(C)S(=O)(=O)c1cn(C)cn1	x	0	x	x	21	x
COc1ccc(NC(=O)N(C)C[C@@H]2OCCCC[C@@H](C)Oc3ccc(NS(C)(=O)=O)cc3C(=O)N([C@H](C)CO)C[C@H]2C)cc1	2	-3	-9	38	14	2
O=c1[nH]c(=S)[nH]cc1Oc1ccc(Cl)cc1Cl	1	-25*	-8	-9	x	-6
O=C(CN1CCOCC1)N[C@H]1CC[C@@H](CCn2cc(C3CCCC3)nn2)O[C@@H]1CO	2	4	x	-3	0	1
O=C(C[C@@H]1CC[C@@H](NC(=O)C2CC2)[C@H](CO)O1)NCc1ccccc1Cl	-1	-2	0	5	1	2
C[C@@H]1CN([C@@H](C)CO)C(=O)Cc2cc(NS(=O)(=O)c3cccs3)ccc2O[C@@H]1CN(C)C(=O)Nc1ccccc1	1	2	8	-16	2	0
COc1ccc2c3c(n(C)c2c1)[C@H](CO)N(C(=O)NC(C)C)CC31CN(C(C)=O)C1	x	1	x	x	7	x
O=S1(=O)Nc2c(ccc3cccnc23)-c2ccccc21	x	x	69*	x	-51	x
C[C@H]1CN([C@@H](C)CO)C(=O)c2cc(NC(=O)CCCCCC(=O)Nc3ccccc3N)ccc2O[C@H]1CN(C)S(=O)(=O)c1cccs1	1	-4	x	98*	0	-1
c1ccc(C2=Nn3c(nnc3-c3ccncc3)SC2)cc1	x	x	-1	x	28	x
CCCCNC(=O)c1onc(CSc2cc(C)ccc2C)c1C(=O)O	1	-40*	-5	-3	0	-1
CCNC(=S)N1C2CCC1CC(NC(=O)Nc1ccc(C(=O)OCC)cc1)C2 (stereo unspecified)	-2	-21*	1	0	11	5
Cc1noc(C)c1NC(=O)Nc1ccc2c(c1)C(=O)N([C@H](C)CO)C[C@H](C)[C@H](CN(C)C(=O)Nc1c(C)noc1C)OCCCC[C@H](C)O2	-4	2	4	-53	-4	1
CCCC(=O)Nc1ccc2c(c1)C(=O)N(C)C[C@@H](OC)[C@H](C)CN(CC1CCOCC1)[C@H](C)CO2	x	-3	x	x	-17	x
C[C@@H]1CCCCO[C@@H](CN(C)C(=O)Nc2ccc(F)cc2)[C@H](C)CN([C@H](C)CO)C(=O)c2cc(NC(=O)Cc3ccccc3)ccc2O1	0	4	-5	-9	-5	0
COc1cccc(NC(=O)COc2cccc(-n3cnnn3)c2)c1	-1	2	0	-3	x	2
O=C(CSc1ccccn1)Nc1cccc2ccccc12	88*	x	0	-6	2	1

Screening data as filed in PubChem.
